From ChEMBL document CHEMBL1127737, “Characterization of two taxol photoaffinity analogues bearing azide and benzophenone-related photoreactive substituents in the A-ring side chain” (1994)

What was measured:
[1] = Relative initial slope of the compound; format: functional
How it was run: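 Calf brain microtubule protein, purified by two cycles of temperature-dependent assembly-disassembly. Assembly ran in 0.1 M MES, 1 mM EGTA, MgCl2 and 3 M glycerol, pH 6.6, at 35 °C and was followed by turbidity at 350 nm. Assembly extent and initial slope were expressed relative to taxol. DMSO vehicle was at most 1% final.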

J774 = assay: Concentration that inhibits the cell division by 50% after 72 h; format: functional; conditions: Mus musculus, J774, 72 h; read-out: ED50 (the source's name)
How it was run: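 J774.2 murine macrophage-like cells (3×10^5 per 60-mm plate) incubated with a range of compound concentrations; viable cell number counted by Coulter counter after 72 h. ED50 taken as the concentration inhibiting cell division by 50%. Compounds dissolved in DMSO, final DMSO at most 0.2%.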

Tubulin (Bos taurus) = assay: Effect of compound on assembly property of microtubule protein. 1.5 mg/mL MTP + 15 uM compound

| SMILES | Relative initial slope [1] | EC50 (J774) [µM] | Assembly (Tubulin (Bos taurus)) [%] |
| --- | --- | --- | --- |
| CC(=O)O[C@H]1C(=O)[C@@]2(C)[C@H]([C@H](OC(=O)c3ccccc3)[C@]3(O)C[C@H](OC(=O)[C@H](O)[C@@H](NC(=O)c4ccc(N=[N+]=[N-])cc4)c4ccccc4)C(C)=C1C3(C)C)[C@]1(OC(C)=O)CO[C@@H]1C[C@@H]2O | 84 | 0.28 |  |
| CC(=O)O[C@H]1C(=O)[C@@]2(C)[C@H]([C@H](OC(=O)c3ccccc3)[C@]3(O)C[C@H](OC(=O)[C@H](O)C(NC(=O)c4ccc(C(=O)c5ccccc5)cc4)c4ccccc4)C(C)=C1C3(C)C)[C@]1(OC(C)=O)CO[C@@H]1C[C@@H]2O (stereo not given in full) | 15 | 1.5 | 39 |
| Nc1nc2c(ncn2[C@@H]2O[C@H](COP(=O)(O)OP(=O)(O)OP(=O)(O)O)[C@@H](O)[C@H]2O)c(=O)[nH]1 [GUANOSINE TRIPHOSPHATE] | 65 |  | 70 |
| CC(=O)O[C@H]1C(=O)[C@@]2(C)[C@H]([C@H](OC(=O)c3ccccc3)[C@]3(O)C[C@H](OC(=O)[C@H](O)[C@@H](NC(=O)c4ccccc4)c4ccccc4)C(C)=C1C3(C)C)[C@]1(OC(C)=O)CO[C@@H]1C[C@@H]2O [PACLITAXEL] | 100 | 0.09 | 100 |
